Measured values from ChEMBL document CHEMBL3120063, “Identification of chromomoric acid C-I as an Nrf2 activator in Chromolaena odorata” (J Nat Prod, 2014).
The source made the active and inactive calls. The rule behind the calls is not given here.

Assays:
[1] = target: T1, Nuclear factor erythroid 2-related factor 2 (Homo sapiens) (UniProt Q16236); experiment: Activation of Nrf2 (unknown origin) expressed in CHO-ARE-Luc cells after 18 hrs by luciferase reporter gene assay; assay type: cell-based
T1 sequence (whole entry): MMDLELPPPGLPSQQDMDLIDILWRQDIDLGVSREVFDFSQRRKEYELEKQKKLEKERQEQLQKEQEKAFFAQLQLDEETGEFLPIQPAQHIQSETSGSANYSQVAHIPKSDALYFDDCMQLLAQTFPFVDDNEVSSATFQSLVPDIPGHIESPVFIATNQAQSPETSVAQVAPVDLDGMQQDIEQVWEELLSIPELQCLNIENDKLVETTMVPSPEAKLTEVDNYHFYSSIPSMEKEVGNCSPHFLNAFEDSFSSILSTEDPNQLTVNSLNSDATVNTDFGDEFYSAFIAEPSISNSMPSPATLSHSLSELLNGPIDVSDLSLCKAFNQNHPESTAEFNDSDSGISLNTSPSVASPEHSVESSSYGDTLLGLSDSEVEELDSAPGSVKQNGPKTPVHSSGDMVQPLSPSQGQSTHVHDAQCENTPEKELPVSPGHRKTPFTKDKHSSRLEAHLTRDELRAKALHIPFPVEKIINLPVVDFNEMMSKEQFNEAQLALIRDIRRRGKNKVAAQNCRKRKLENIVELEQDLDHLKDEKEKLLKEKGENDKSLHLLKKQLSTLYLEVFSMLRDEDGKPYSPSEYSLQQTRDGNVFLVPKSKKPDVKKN
In short: (§1)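 CHO-ARE-Luc cells, kept in DMEM with 10% FCS, 2 mM glutamine and 4 μg/mL puromycin, were exposed to test agents for 18 h. 0.1% DMSO served as vehicle and 100 nM CDDO-IM as positive control. Luciferase was normalized to cell count (Cell Tracker Green CMFDA) and expressed as fold of DMSO control. Three independent experiments, means + SD. CD = concentration doubling the vehicle response.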

[2] = target: T1, Nuclear factor erythroid 2-related factor 2 (Homo sapiens); experiment: Activation of Nrf2 (unknown origin) expressed in CHO-ARE luc cells at 10 to 30 uM after 18 hrs by luciferase reporter gene assay; assay type: cell-based; in short: as §1
HEK293 = experiment: Inhibition of NF-kappaB (unknown origin) expressed in HEK293 cells co-expressing luc gene at 30 uM after 30 mins by luciferase reporter gene assay; assay type: cell-based; conditions: Homo sapiens
In short: (§2)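 HEK293/NF-κB-luc cells were stained 1 h with 2 μM Cell Tracker Green CMFDA, seeded at 4×10⁴ cells/well overnight, and pretreated 30 min with compound, 0.1% DMSO, or 5 μM parthenolide (positive control). They were then stimulated with 2 ng/mL TNF-α for 4 h and lysed; luminescence (NF-κB) and fluorescence (cell count) were read. n = 3.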

[3] = target: T2, Nuclear factor erythroid 2-related factor 2 (Mus musculus) (UniProt Q60795); experiment: Activation of Nrf2 in mouse Nrf2 deficient embryonic fibroblasts assessed as induction of HO-1expression at 10 uM after 18 hrs by immunoblotting analysis
T2 sequence (whole entry): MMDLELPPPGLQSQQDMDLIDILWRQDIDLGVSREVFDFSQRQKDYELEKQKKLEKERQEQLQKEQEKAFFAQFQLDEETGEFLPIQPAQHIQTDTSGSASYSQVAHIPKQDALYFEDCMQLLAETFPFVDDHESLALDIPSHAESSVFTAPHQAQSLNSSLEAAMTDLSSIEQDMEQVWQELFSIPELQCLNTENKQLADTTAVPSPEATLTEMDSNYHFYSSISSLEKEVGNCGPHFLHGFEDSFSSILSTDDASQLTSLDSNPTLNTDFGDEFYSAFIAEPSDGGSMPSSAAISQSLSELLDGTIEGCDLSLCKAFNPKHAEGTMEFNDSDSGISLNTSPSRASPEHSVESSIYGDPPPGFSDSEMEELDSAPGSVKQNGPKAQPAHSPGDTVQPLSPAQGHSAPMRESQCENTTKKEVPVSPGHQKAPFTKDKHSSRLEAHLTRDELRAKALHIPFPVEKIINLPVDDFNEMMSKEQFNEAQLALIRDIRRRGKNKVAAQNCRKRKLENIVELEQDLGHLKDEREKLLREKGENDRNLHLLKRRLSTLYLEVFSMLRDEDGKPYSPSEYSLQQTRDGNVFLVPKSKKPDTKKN
In short: (§3)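 MEF (WT and isogenic Nrf2−/−) or VSMC were seeded at (3–4) × 10⁵ cells/well and treated next day with 0.1% DMSO or compound for 18 h. Total lysates were run on SDS-PAGE and immunoblotted for HO-1, with actin as loading control. HO-1/actin by densitometry relative to vehicle (set at 1). Three independent experiments.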

[4] = target: T1, Nuclear factor erythroid 2-related factor 2 (Homo sapiens); experiment: Activation of Nrf2 (unknown origin) expressed in CHO-ARE luc cells at 5.2 uM after 18 hrs by luciferase reporter gene assay relative to vehicle-treated control; assay type: cell-based; in short: as §1
[5] = target: T1, Nuclear factor erythroid 2-related factor 2 (Homo sapiens); experiment: Activation of Nrf2 (unknown origin) expressed in CHO-ARE-Luc cells after 18 hrs by luciferase reporter gene assay in presence of GSH; assay type: cell-based
In short: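 ARE-luciferase assay in CHO-ARE-Luc cells with the medium supplemented with 2 mM glutathione before compound addition. Luciferase read 18 h later, normalized to cell count and given as fold of 0.1% DMSO control. CDDO-IM 100 nM as positive control. Three independent experiments.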

[6] = target: T2, Nuclear factor erythroid 2-related factor 2 (Mus musculus); experiment: Activation of Nrf2 in wild type mouse embryonic fibroblasts assessed as induction of HO-1expression after 18 hrs by immunoblotting analysis; in short: as §3
[7] = Cytotoxicity against human VSMC at 2 to 5 uM after 48 hrs by LDH assay
In short: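 Quiescent VSMC were treated with compound for 48 h. LDH release, measured with a nonradioactive CytoTox kit, was taken as readout of membrane integrity. Three independent experiments, 0.1% DMSO vehicle.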

[8] = target: T1, Nuclear factor erythroid 2-related factor 2 (Homo sapiens); experiment: Activation of Nrf2 (unknown origin) expressed in CHO-ARE luc cells at 10 uM after 18 hrs by luciferase reporter gene assay; assay type: cell-based; in short: as §1
[9] = target: T1, Nuclear factor erythroid 2-related factor 2 (Homo sapiens); experiment: Activation of Nrf2 in human VSMC assessed as induction of HO-1 expression at 3 uM after 18 hrs by immunoblotting analysis; in short: as §3
VSMC [10] = experiment: Antiproliferative activity against human VSMC assessed as inhibition of PDGF-induced cell proliferation at 5 uM incubated for 30 mins prior to PDGF challenge measured after 48 hrs by resazurin-mediated fluorescence assay in presence of protoporphyrin 9; assay type: functional
In short: (§4)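 Quiescent (serum-starved) VSMC were pretreated 30 min with 0.1% DMSO, compound, or 10 μM tin protoporphyrin IX (HO-1 inhibitor) as indicated, then stimulated 48 h with 20 ng/mL PDGF. After a PBS wash, cells were given 10 μg/mL resazurin in serum-free medium for 45 min; resorufin fluorescence read at ex 535/em 590 nm. Three independent experiments.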

VSMC [11] = experiment: Antiproliferative activity against human VSMC assessed as inhibition of PDGF-induced cell proliferation at 2 to 5 uM incubated for 30 mins prior to PDGF challenge measured after 48 hrs by resazurin-mediated fluorescence assay; assay type: functional; in short: as §4
[12] = Inhibition of NF-kappaB (unknown origin) expressed in HEK293 cells co-expressing luc gene after 30 mins by luciferase reporter gene assay; assay type: cell-based; conditions: Homo sapiens, HEK293, 0.5 h; in short: as §2

Compound: CCCCC/C=C/C=C1/C(=O)C=C[C@@H]1C/C=C\CCCC(=O)O
- Activity [1]: Dose-dependent effect

Compound: COc1ccc(-c2oc3cc(O)cc(O)c3c(=O)c2O)cc1
- Activity [2]: inactive

Compound: CC/C=C\C=C1/C(=O)C=C[C@@H]1CCCCCCCC(=O)O
- inhibition (HEK293): Active

Compound: CC/C=C\CC1C(=O)C=C/C1=C\CCCCCCC(=O)O (stereo not drawn)
- inhibition (HEK293): Active

Compound: CC/C=C\C[C@H]1C(=O)C=C[C@@H]1CCCCCCCC(=O)O
- inhibition (HEK293): Active

Compound: O=c1c(O)c(-c2ccc(O)cc2)oc2cc(O)cc(O)c12
- Activity [2]: inactive

Compound: COc1ccc(-c2cc(=O)c3c(O)c(OC)c(O)cc3o2)cc1
- Activity [2]: inactive

Compound: COc1cc(O)c2c(c1)O[C@H](c1ccc(O)cc1)[C@@H](O)C2=O
- Activity [2]: inactive

Compound: COc1ccc([C@@H]2CC(=O)c3c(cc(O)c(OC)c3O)O2)cc1O
- Activity [2]: inactive

Compound: COc1ccc(-c2cc(=O)c3c(O)c(OC)c(OC)cc3o2)cc1
- Activity [2]: inactive

Compound: O=C1C[C@@H](c2ccc(O)cc2)Oc2cc(O)cc(O)c21
- Activity [2]: inactive

Compound: COc1ccc([C@@H]2CC(=O)c3c(O)cc(O)cc3O2)cc1O
- Activity [2]: inactive

Compound: COc1ccc(-c2cc(=O)c3c(OC)c(OC)c(OC)cc3o2)cc1
- Activity [2]: inactive

Compound: CC/C=C\C=C1\C(=O)C=C[C@@H]1CCCCCCCC(=O)O
- Activity [3]: Active
- fold change (FC) [4]: 2
- Activity [5]: inactive
- Activity [6]: Dose-dependent effect
- Activity [7]: Non-toxic
- Activity [8]: Active
- Activity [9]: Active
- Activity (VSMC [10]): inactive
- inhibition (VSMC [11]): Active
- IC50 [12]: 6.9 µM

Compound: CC/C=C\CC1C(=O)C=C/C1=C/CCCCCCC(=O)O (stereo not drawn)
- inhibition (HEK293): Active

Compound: COc1ccc(-c2cc(=O)c3c(O)cc(O)cc3o2)cc1
- Activity [2]: inactive

Compound: COc1cc(O)c2c(=O)c(O)c(-c3ccc(OC)c(O)c3)oc2c1
- Activity [2]: inactive

Compound: COc1ccc(-c2oc3cc(O)c(OC)c(O)c3c(=O)c2O)cc1
- Activity [2]: inactive

Compound: COc1ccc([C@@H]2CC(=O)c3c(cc(OC)c(OC)c3O)O2)cc1OC
- Activity [2]: inactive
